Rows were chosen to be rich in hits. Some 4.6% of all compounds tested hit in one or more screens of this group.
OX1R antag-1: OX1R (human) antagonism; O43613; hit rate 1.8% among 330,000; inhibition, % at 6.6 µM; OX1R-expressing cells, FRET antagonist read-out; in the data active = inhibition mostly above about 38%, no sharp cut-off; inactive = mostly below about 40%;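 also: 0% = agonist challenge alone and 100% = reference antagonist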
GPR7 antag: blocks human GPR7 receptor signaling | GPR7-expressing cells, fluorescence antagonist assay | hit rate 1.1% among 290,000 | AID 1861 | P48145 | inhibition, % at 4.4 µM; in the data active = inhibition above about 16%, passing the limit was not always enough;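 also: cells stimulated with the agonist NPW; 0% = agonist with vehicle and 100% = vehicle without agonist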
CHO parental Ca: counter-screen: ATP calcium response change in parental CHO cells; parental CHO-K1, ATP-induced calcium, Fluo-8 fluorescence; hit rate 0.63% among 330,000; inhibition, % at 5.6 µM;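 active = inhibition above that plate's mean sample inhibition plus 3 SD, cut at about 26% in these data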;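 also: 0% = ATP-challenged DMSO wells and 100% = DMSO wells without ATP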
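Assay system: untransfected parental CHO cell line. Also added: ATP agonist challenge. Dosing: one dose, 5.6 µM nominal. Measured by: Fluo-8 fluorescence. Read-out: % inhibition. Benchmarks: ATP wells versus no-ATP DMSO wells. Repeats: no replicates.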
OX1R antag-2: human HCRTR1 antagonism | CHO/OX1R cells, Fluo-8 calcium fluorescence, orexin A | hit rate 0.43% among 330,000 | O43613 | inhibition, % at 5 µM;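 active = inhibition above its plate's threshold, mean inhibition of all tested compounds on the plate plus 3 SD, cut at about 37% in these data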;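 also: 0% = orexin A challenge wells and 100% = SB-334867-A antagonist wells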
TAAR1 ag: human TAAR1 agonism | CHO RD-HGA16 TAAR1, Fluo-8 calcium fluorescence; vehicle wells 0%, saturating PEA agonist 100% | AID 624467 | hit rate 0.99% among 360,000 | activation, % at 3 µM | Q96RJ0;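 active = activation above the mean activation of all test compounds in the run plus 3 SD, cut at about 38% in these data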
Target sequence (Q96RJ0 whole entry, looked up): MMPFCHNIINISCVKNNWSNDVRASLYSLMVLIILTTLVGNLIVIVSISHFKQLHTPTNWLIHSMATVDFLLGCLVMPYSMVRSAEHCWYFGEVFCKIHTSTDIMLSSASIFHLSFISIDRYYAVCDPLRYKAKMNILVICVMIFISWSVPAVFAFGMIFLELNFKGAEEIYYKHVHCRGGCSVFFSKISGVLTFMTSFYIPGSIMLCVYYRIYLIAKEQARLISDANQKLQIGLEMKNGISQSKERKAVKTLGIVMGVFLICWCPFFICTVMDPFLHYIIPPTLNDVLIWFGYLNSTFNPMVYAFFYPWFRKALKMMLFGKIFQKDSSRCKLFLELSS
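System: CHO RD-HGA16 cells carrying human TAAR1 plus Gα16; Incubation: 17-24 h seeding, 75 min 37 °C dye, 30 min RT; Measured by: Fluo-8 fluorescence, 5 s baseline then 140 s kinetic read; Control set: DMSO and PEA EC100; Replication: single well for each compound.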
TAAR1 antagonist: antagonists of human TAAR1; hit rate 1.5% among 360,000; inhibition, % at 3 µM; CHO RD-HGA16 TAAR1, Fluo-8 calcium fluorescence, antagonist; AID 624466;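 active = inhibition above a per-plate cutoff, the mean inhibition of test compounds on that plate plus 3 SD, cut at about 49% in these data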;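 also: 0% = DMSO plus EC80 beta-PEA response and 100% = DMSO alone without agonist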
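Test system: CHO RD-HGA16 cells bearing hTAAR1 | Reagent: β-PEA, EC80 | Compound dosing: 3 µM, single point | Schedule: Dye loading 75 min at 37 °C, then 30 min room temperature | Signal: Calcium fluorescence with Fluo-8 | Evaluation: Percent inhibition of PEA-evoked calcium signal, max/basal emission ratio | Control set: DMSO-only wells and EC80 β-PEA-stimulated wells | Repeats: Singlicate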
nonsel antag count: nonselective antagonist in TAAR1 antagonist counter-screen | shares compounds with TAAR1 antagonist | counterscreen cell line, calcium fluorescence, antagonist mode | inhibition, % at 3 µM | hit rate 77% among 2,400; in the data active = inhibition above about 22%;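 also: CHO-Ga16 host cells stimulated with ATP at an EC80 level; 0% = agonist EC80 plus vehicle and 100% = vehicle without agonist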
TAAR1 antag conf: human TAAR1 antagonism, confirmed. TAAR1-expressing cells, fluorescence antagonist read-out. hit rate 40% among 2,400. shares compounds with TAAR1 antagonist. inhibition, % at 3 µM; in the data active = inhibition above about 49%;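 also: CHO-Ga16 host cells challenged with agonist PEA near its EC80; 0% = agonist at EC80 plus vehicle and 100% = vehicle with no agonist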
Ga16 ag counter: nonselective Ga16 agonist in TAAR1 antagonist counter-screen | shares compounds with TAAR1 antagonist | Ga16-expressing cells, calcium fluorescence, agonist counterscreen | activation, % at 3 µM | hit rate 18% among 2,400 | AID 651953; in the data active = activation above about 12%;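 also: 0% = vehicle wells and 100% = saturating stimulus response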
TAAR1 ag counter: TAAR1 agonism, antagonist counter-screen. shares compounds with TAAR1 antagonist. hTAAR1 cell line, fluorescence activation, agonist mode. activation, % at 3 µM. hit rate 2% among 2,400; in the data active = activation above about 37%;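 also: CHO cells stably expressing TAAR1 with calcium dye readout; 0% = DMSO vehicle and 100% = full agonist response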
The depositor's hits bear a star; nt = no result given.

SMILES | OX1R antag-1 | GPR7 antag | CHO parental Ca | OX1R antag-2 | TAAR1 ag | TAAR1 antagonist | nonsel antag count | TAAR1 antag conf | Ga16 ag counter | TAAR1 ag counter
O=c1cc(CN2CCC(Cc3ccccc3)CC2)nc2sccn12 | 36.9 | -6.3 | -5.8 | -11.4 | -0.8 | 3.2 | nt | nt | nt | nt
CCC(=O)NNc1nc2c(Cl)cccc2s1 | 6.9 | -14.0 | -6.9 | -7.1 | 3.7 | 17.8 | nt | nt | nt | nt
Cc1ccn2c(=O)c(NC(=O)c3cccs3)c(C)nc2c1 | 16.0 | nt | -5.5 | -10.9 | 5.0 | -12.2 | nt | nt | nt | nt
CSCCC(NS(=O)(=O)c1ccc2c(c1)OCCO2)C(=O)N(C)Cc1ccc(F)cc1 (stereo not given) | 21.6 | nt | -12.1 | -6.7 | 14.8 | 76.4* | 30.6* | 62.8* | 13.2* | 12.4
O=C(NCc1ccc(F)cc1)C(=O)NCC1CCCN1S(=O)(=O)c1ccccc1 (stereo not given) | 18.2 | nt | -19.1 | -36.5 | -0.7 | -5.7 | nt | nt | nt | nt
CCOc1ccccc1N(CC(=O)Nc1cccc(OC)c1)S(=O)(=O)c1ccccc1 | 14.9 | -8.7 | -6.4 | -31.0 | 1.5 | 52.2* | 16.4 | 27.6 | 2.2 | 0.2
Cc1ccn2c(CN(C)CCn3nc(C)cc3C)c(C(=O)N3CCCCCC3)nc2c1 | 14.9 | -21.8 | 5.8 | -16.6 | 6.0 | 5.8 | nt | nt | nt | nt
Clc1ccc(-c2nnnn2-c2ccc(Cl)cc2)cc1 | 10.6 | -9.7 | -8.8 | -10.1 | 1.5 | -43.6 | nt | nt | nt | nt
COc1ccc(-n2nc(C(=O)NCC(=O)Nc3cc(OC)c(OC)c(OC)c3)c3ccccc3c2=O)cc1Cl | 58.1 | -0.4 | -13.0 | 2.0 | 15.1 | 63.7* | 28.4* | 47.4 | 7.8 | 5.8
CC(C)(Oc1ccc(Cl)cc1)C(=O)NCC(c1cccs1)N1CCOCC1 (stereo not given) | 18.7 | nt | -8.5 | -8.8 | 9.1 | 58.2* | 17.1 | 23.3 | 5.1 | 1.1
CN1CCC(=NNC(=O)CSc2ccc(Cl)cc2)CC1 | 0.6 | -14.0 | -17.8 | -10.8 | 4.9 | 2.7 | nt | nt | nt | nt
Fc1ccc(C(CCCn2nnc(-c3cccnc3)n2)c2ccc(F)cc2)cc1 | 41.2 | 3.2 | 35.4* | 47.9* | 17.3 | 90.0* | 39.0* | 57.5* | 8.7 | 4.3
Cc1ccc(S(=O)(=O)N2CCOCC2)cc1C(=O)Nc1ccc(-c2cn3ccsc3n2)cc1 | 58.2 | 1.9 | 8.3 | 7.5 | 17.9 | 73.7* | 30.4* | 74.5* | 10.1 | 8.7
CCc1ccc(-c2cc(C)no2)cc1S(=O)(=O)N1CCN(C(=O)c2ccco2)CC1 | 4.9 | 1.3 | -21.7 | -25.9 | 4.0 | 11.1 | nt | nt | nt | nt
COc1ccc(CCNC(=O)c2ccc(Cl)c(S(=O)(=O)N(C)c3ccccc3)c2)cc1 | 3.2 | -12.8 | -1.6 | -2.3 | 11.8 | 56.9* | 32.9* | 44.2 | 9.1 | 3.1
O=C(OCC(=O)N1CCN(C(=O)c2ccco2)CC1)c1cc(-c2cccc(Br)c2)nc2ccccc12 | 61.6* | -0.2 | -22.3 | 23.7 | 17.2 | 57.8* | 34.3* | 43.5 | 5.4 | 0.8
CC(=O)Nc1ccc(Nc2nc(-c3ccccc3)nc3ccccc23)cc1 | 28.6 | -1.1 | 3.6 | -19.2 | 20.8 | 59.2* | 34.1* | 55.9* | 8.5 | 5.8
Cc1sc2ncnc(N3CCC(C(=O)Nc4cc(S(C)(=O)=O)ccc4Cl)CC3)c2c1C | 20.1 | nt | -16.5 | -19.5 | 14.0 | 60.8* | 26.4* | 38.4 | 8.1 | 4.0

Screening results deposited in PubChem by The Scripps Research Institute Molecular Screening Center.
